Reference: ChEMBL document CHEMBL5038571, “Design and Synthesis of EZH2-Based PROTACs to Degrade the PRC2 Complex for Targeting the Noncatalytic Activity of EZH2” (J Med Chem, 2021)
Activity calls are given as the source filed them. The calls are words filed in the database; no cut-off is given here.

What was measured:
Format in all cases: cell-based
[1] = target: T1, Protein cereblon/Histone-lysine N-methyltransferase EZH2 (Homo sapiens) (UniProt Q15910+Q96SW2); experiment: PROTAC activity at CRBN E3 ligase/EZH2 in PRC2 complex in human SU-DHL-6 cells assessed as reduction in H3K27me3 level at 1 uM incubated for 48 hrs by Western blot analysis
How it was run: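 Cells cultured in DMEM or RPMI 1640 with 10% FBS and 1% penicillin-streptomycin, 37 °C, 5% CO2; exposed to 1 μM compound for 48 h. Lysates run on SDS-PAGE and transferred to nitrocellulose. Blocked 2 h in 5% skim milk, primary antibody overnight at 4 °C, then secondary antibody. Chemiluminescent detection of PRC2 subunits and H3K27me3.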

[2] = target: Polycomb protein SUZ12 (Homo sapiens) (UniProt Q15022); experiment: Binding affinity to SUZ12 in human WSUDLCL2 cells assessed as thermal stability by measuring shift in temperature at 60 uM pretreated with proteasome inhibitor MG132 for 1 hr followed by compound addition incubated for 2 hrs by cellular thermal shift based Western blot analysis
How it was run: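 Cellular thermal shift: cells suspended at 1.5 × 10⁶/mL and pretreated with MG-132 (5 μM, 1 h), then given 60 μM compound for 2 h with a DMSO control. Cells were lysed in RIPA with cocktail for 1 h. Supernatant aliquots were heated 6 min at 45, 48, 51, 54, 57 and 60 °C and centrifuged 15 min. Soluble protein was immunoblotted; bands quantified by densitometry; three independent experiments.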

[3] = target: T1, Protein cereblon/Histone-lysine N-methyltransferase EZH2 (Homo sapiens); experiment: PROTAC activity at CRBN E3 ligase/EZH2 in PRC2 complex in human WSUDLCL2 cells assessed as induction of EED degradation by measuring reduction in EED protein level at 1 uM measured after 48 to 72 hrs by Western blot analysis; conditions: time 48-72 hrs

T1 sequence (Q15910 whole entry, looked up): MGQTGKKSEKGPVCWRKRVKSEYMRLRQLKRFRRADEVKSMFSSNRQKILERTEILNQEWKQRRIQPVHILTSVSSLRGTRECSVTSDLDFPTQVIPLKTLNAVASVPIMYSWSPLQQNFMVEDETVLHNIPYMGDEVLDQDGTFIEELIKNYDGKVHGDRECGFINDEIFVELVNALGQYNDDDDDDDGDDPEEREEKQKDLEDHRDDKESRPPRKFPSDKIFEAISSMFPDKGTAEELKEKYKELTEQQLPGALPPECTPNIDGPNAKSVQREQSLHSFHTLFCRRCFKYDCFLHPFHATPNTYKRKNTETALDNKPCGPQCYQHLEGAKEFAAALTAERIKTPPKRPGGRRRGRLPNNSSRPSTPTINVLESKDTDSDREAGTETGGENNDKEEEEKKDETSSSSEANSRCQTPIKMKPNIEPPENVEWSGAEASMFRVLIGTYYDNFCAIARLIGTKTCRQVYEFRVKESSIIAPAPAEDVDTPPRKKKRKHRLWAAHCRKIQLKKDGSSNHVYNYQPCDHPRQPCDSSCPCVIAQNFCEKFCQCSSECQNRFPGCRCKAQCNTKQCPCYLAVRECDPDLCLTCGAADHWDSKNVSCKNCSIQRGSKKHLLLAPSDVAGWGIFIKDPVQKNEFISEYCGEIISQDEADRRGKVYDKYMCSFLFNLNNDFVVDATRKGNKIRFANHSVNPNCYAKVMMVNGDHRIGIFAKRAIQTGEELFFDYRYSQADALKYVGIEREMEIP
T1 sequence (Q96SW2 whole entry, looked up): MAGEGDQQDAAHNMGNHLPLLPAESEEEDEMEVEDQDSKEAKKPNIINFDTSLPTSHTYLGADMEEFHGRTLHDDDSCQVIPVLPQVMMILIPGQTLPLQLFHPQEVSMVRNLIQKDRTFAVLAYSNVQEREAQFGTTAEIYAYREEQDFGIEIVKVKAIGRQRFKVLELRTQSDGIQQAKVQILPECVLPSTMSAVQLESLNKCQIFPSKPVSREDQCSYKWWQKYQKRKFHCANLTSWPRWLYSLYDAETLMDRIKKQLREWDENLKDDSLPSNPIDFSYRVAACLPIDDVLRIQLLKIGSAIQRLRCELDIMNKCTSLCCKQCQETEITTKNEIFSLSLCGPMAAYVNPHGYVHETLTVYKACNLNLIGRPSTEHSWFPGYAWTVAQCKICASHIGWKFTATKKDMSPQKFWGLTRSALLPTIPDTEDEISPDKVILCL
Sequence of Polycomb protein SUZ12 (Homo sapiens) (Q15022 whole entry): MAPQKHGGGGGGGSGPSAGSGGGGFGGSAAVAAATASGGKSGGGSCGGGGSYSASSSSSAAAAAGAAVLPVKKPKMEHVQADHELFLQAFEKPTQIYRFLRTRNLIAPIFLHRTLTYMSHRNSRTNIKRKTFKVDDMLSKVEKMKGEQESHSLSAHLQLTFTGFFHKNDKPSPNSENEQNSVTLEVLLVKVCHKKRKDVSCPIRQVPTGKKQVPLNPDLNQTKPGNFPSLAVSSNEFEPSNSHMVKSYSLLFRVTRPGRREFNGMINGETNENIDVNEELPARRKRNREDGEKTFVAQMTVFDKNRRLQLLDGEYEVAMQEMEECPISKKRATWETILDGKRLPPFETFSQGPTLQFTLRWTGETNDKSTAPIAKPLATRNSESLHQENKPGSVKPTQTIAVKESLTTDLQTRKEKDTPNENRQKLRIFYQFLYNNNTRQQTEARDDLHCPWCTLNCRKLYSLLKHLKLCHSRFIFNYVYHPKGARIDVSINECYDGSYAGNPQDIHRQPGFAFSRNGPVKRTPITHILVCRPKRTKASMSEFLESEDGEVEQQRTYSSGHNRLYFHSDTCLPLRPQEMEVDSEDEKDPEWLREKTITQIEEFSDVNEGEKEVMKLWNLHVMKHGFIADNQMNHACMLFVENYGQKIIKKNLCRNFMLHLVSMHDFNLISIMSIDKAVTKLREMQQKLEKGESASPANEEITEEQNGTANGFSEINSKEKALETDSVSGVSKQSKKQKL

CCN(c1cc(-c2ccc(CN3CCN(CCCCCCCOc4cccc5c4C(=O)N(C4CCC(=O)NC4=O)C5=O)CC3)cc2)cc(C(=O)NCc2c(C)cc(C)[nH]c2=O)c1C)C1CCOCC1 (stereo not drawn)
Activity [1]: Active | Activity [2]: inactive | Activity [3]: Active
